# Source: PubChem (Sanford-Burnham Center for Chemical Genomics)
# A3G deaminase: APOBEC3G DNA deaminase inhibitors, primary screen, biochemical, fluorescence, single-stranded DNA substrate, uHTS. inhibition, % at 20 µM. recombinant A3G, ssDNA deamination FAM/TAMRA fluorescence. 0.28% of 330,000 active. DNA dC->dU-editing enzyme APOBEC-3G (Homo sapiens), Q9HC16. AID 493012, 2011;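 active = inhibition of at least 40% at 20 µM, with no more than 30% in the related APOBEC3A deaminase screen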;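 note: plate controls were DMSO wells with A3G for no effect and wells lacking A3G enzyme for full effect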
# HKDC1 inhibitor: HKDC1 hexokinase inhibitors, primary screen, biochemical, fluorescence, uHTS; recombinant HKDC1, G6PDH/diaphorase resazurin coupled fluorescence; inhibition, % at 20 µM; 0.16% of 340,000 active; AID 493160, 2011;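 active = inhibition above about 35% when tested at 20 µM, limit read from the data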;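 note: plate controls were DMSO wells with enzyme for no effect and DMSO wells lacking enzyme for full effect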
# Target sequence (Q2TB90 whole entry, looked up): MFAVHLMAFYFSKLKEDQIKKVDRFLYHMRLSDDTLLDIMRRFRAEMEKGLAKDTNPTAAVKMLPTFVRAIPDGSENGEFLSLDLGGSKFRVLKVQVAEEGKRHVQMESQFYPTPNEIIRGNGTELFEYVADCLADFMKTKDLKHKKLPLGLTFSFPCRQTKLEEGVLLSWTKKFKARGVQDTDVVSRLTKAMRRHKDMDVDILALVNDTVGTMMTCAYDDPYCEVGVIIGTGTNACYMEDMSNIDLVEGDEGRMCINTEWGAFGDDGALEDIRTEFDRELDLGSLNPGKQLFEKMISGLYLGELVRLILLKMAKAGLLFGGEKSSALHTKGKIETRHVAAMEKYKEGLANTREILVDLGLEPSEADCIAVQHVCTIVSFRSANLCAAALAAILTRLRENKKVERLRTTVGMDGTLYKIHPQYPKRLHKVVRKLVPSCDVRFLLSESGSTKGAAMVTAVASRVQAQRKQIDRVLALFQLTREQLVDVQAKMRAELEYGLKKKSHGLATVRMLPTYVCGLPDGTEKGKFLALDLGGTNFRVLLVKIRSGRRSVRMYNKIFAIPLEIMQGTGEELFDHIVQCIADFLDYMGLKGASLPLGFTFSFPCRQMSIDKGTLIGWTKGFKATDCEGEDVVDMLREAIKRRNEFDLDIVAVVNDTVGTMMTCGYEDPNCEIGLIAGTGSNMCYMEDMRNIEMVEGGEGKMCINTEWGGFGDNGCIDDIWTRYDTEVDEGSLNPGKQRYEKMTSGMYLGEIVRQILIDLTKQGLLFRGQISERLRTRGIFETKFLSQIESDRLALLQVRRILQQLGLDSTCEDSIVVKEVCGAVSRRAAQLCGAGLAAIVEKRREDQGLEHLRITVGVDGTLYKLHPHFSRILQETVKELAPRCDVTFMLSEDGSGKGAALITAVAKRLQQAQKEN
#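 Incubation: 90 min at room temperature in dark / Material: recombinant HKDC1 (HK5) hexokinase enzyme, produced in-house / Quantity: enzyme 5 µg/mL final / Compound: one dose of 20 µM, 1% DMSO / Reagent: glucose and ATP substrates / Buffer or medium: Tris pH 8.0 buffer with MgCl2, Tween-20, BSA, BME / Technique: resorufin fluorescence at 613 nm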
# PfGluPho inh: PfG6PD enzyme inhibitors, primary screen, biochemical, fluorescence intensity, uHTS; glucose-6-phosphate dehydrogenase-6-phosphogluconolactonase (Plasmodium falciparum 3D7); inhibition, % at 20 µM; PfGluPho enzyme, NADPH resazurin-diaphorase fluorescence; 0.78% of 350,000 active;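 active = inhibition reaching at least a set limit at 20 µM in the primary screen, cut at about 59% in these data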;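 note: 0% = DMSO wells with substrate and 100% = DMSO wells lacking glucose-6-phosphate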
# iPSC survival up: enhancers of single-cell hiPSC survival, primary screen, ATPlite luminescence. 100% = ROCK inhibitor wells, 0% = DMSO. 0.044% of 360,000 active. survival enhancement, % at 20 µM; in the data active = survival enhancement above about 18%;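 note: cells exposed to compounds for 16 hours before the ATP read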
# APOBEC3A inh: APOBEC3A ssDNA deaminase inhibitors, primary screen, selectivity assay for APOBEC3G inhibitor project, biochemical, FAM/TAMRA oligo cleavage fluorescence. 0.41% of 330,000 active. DNA dC->dU-editing enzyme APOBEC-3A (Homo sapiens), P31941. inhibition, % at 20 µM. recombinant A3A, FAM/TAMRA ssDNA deamination fluorescence;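 active = at least 40% inhibition at 20 µM here, with at most 30% in a related deaminase screen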;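 note: plate controls were A3A with DMSO for no effect and wells lacking A3A enzyme for full effect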
# A3A conf: APOBEC3A deaminase inhibitors, retest, confirmation, selectivity assay for APOBEC3G inhibitor project, biochemical, single concentration, fluorescence readout; shares compounds with APOBEC3A inh; recombinant A3A, ssDNA deaminase UDG fluorescence assay; inhibition, % at 20 µM; 63% of 1,400 active;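 active = inhibition reaching a set limit, 80% of the first screen's cutoff, at 20 µM in any replicate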;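 note: plate controls were DMSO wells with A3A for no effect and wells lacking A3A enzyme for full effect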
# UDG A3A counter: E. coli UDG inhibitors, confirmation, counter-screen for APOBEC3A inhibitor project, biochemical, single concentration, fluorescence, FAM/TAMRA oligo | shares compounds with APOBEC3A inh | UDG counterscreen, FAM/TAMRA uracil oligo fluorescence | inhibition, % at 20 µM | 1,000 tested, under 10 active | AID 504714, 2011; call rule not given here
# Starred values were filed as active, the others as inactive; x = no result shown. Hits are enriched below; roughly 1.4% of the tested compounds scored in any of these assays.
SMILES,A3G deaminase,HKDC1 inhibitor,PfGluPho inh,iPSC survival up,APOBEC3A inh,A3A conf,UDG A3A counter
CCOC(=O)c1ccc2c(c1)[n+](CC)c(C)n2-c1ccccc1,26,-9,12,0,75*,85*,2
Nc1ccc2oc(CCc3ccccc3)nc2c1,-4,6,24,0,60*,-7,-2
O=C(O)c1cccc(-n2cccc2/C=C2/NC(=O)N(Cc3ccccc3F)C2=O)c1,11,-1,2,2,62*,62*,-1
O=C(COC(=O)CSc1ccc([N+](=O)[O-])cc1)NCCc1ccccc1,-2,3,17,0,0,x,x
Cc1ccc(NCc2ccccc2OCc2ccccc2F)cc1,-5,3,23,-1,-3,x,x
O=C(Nc1ccc(NC(=O)C2CC2)cn1)c1ccccc1Cl,-2,0,-1,1,43*,-6,-1
CCCCN(C(=O)c1ccco1)C1CCS(=O)(=O)C1 (stereo not drawn),-9,6,2,0,65*,2,4
O=C(Nc1ccc(S(=O)(=O)N2CCCC2)cc1)C1CC(=O)N(c2ccccc2)C1 (stereo not drawn),9,11,9,-1,72*,28,x
Cc1ccc(-n2[nH]c3c4c(ccc3c2=O)C(=O)c2ccccc2C4=O)cc1,-6,-7,-2,0,-2,x,x
CCCCCn1c2c(c(=N)c3ccccc31)CCC2,18,2,-18,-1,58*,74*,2
COc1ccc(N(CC(=O)NCCSc2ccc(C)cc2)S(=O)(=O)c2ccccc2)c(OC)c1,12,3,9,0,54*,40*,-1
CC(C)C(NC(=O)c1ccc2c(c1)OCO2)C(=O)N/N=C\c1ccco1 (stereo not drawn),14,-3,-6,1,48*,52*,-2
CC(=NNC(=S)N1CCC1)c1ccccn1,x,-39,50,-2,x,x,x
NC(CCc1ccccc1)c1csc(Nc2cnccn2)n1 (stereo not drawn),x,x,x,0,x,x,x
CC(C#N)(NC(=O)CN1CCN(S(=O)(=O)c2ccccc2Cl)CC1)C1CC1 (stereo not drawn),-7,-3,2,-3,0,x,x
CC(C)C(=O)Nc1nc(-c2ccc3c(c2)CCN3C(=O)C2CC2)cs1,-6,-1,52,0,-2,x,x
NC(=S)N/N=C/c1ccc(/C=N/NC(N)=S)cc1,9,23,-7,1,-1,x,x
O=C(NCCCO)c1cc([N+](=O)[O-])cc2c1C=Cc1ccccc1O2,6,2,-10,-1,47*,20,x
Cc1ccc2c(c1)sc[n+]2Cc1ccccc1,-4,6,45,-2,-2,x,x
CCOc1ccc(S(=O)(=O)N2CCN(C(=O)CN3C(=O)NC4(CCCC4)C3=O)CC2)cc1,-2,-2,5,0,41*,36*,-2
COc1ccccc1/C=C/C=N/n1c(-c2ccc(Cl)cc2)n[nH]c1=S,7,-8,19,0,2,x,x
O=C(CSc1nccc(=O)[nH]1)N1N=C2/C(=C/c3ccco3)CCCC2C1c1ccco1 (stereo not drawn),27,6,-14,0,46*,34*,0
COc1cc(Nc2cccc[n+]2C)cc(OC)c1OC,29,5,34,0,69*,62*,-5
CCOC(=O)C1CCN(S(=O)(=O)c2ccc3c(c2)CC(=O)N3C)CC1,28,10,2,0,52*,55*,-4
CNC(=O)c1cc(Cl)c(OC)c(OC)c1,12,-11,41,2,57*,12,x
SMILES,A3G deaminase,HKDC1 inhibitor,PfGluPho inh,iPSC survival up,APOBEC3A inh,A3A conf,UDG A3A counter
COc1ccc(CC(=O)N/N=C/c2ccc(-c3cccc(C(=O)O)c3)o2)cc1OC,6,-1,11,-1,42*,25,x
COc1ccc(C(O)c2nc(-c3cncnc3)cs2)cc1 (stereo not drawn),x,x,x,-3,x,x,x
c1ccc(CSc2ccc(-c3cccnc3)nn2)cc1,-6,-7,11,0,-3,x,x
CCN(CC)C1=CC(=[N+]2CCCC2)CC(C)(C)C1,46,-12,-2,-1,54,x,x
CN1CCN(S(=O)(=O)c2ccc(C3CCCCC3)cc2)CC1,8,3,-7,0,45*,50*,1
CCCNC(=O)N1CCN(S(C)(=O)=O)CC1,-4,-13,-2,1,-3,x,x
O=C1Nc2ccccc2/C1=N/c1sc2c(c1C(=O)NCCc1ccccc1)CCCC2,-2,-6,-2,-4,44*,-4,1
N#CC1(NC(=O)COc2ccc(S(=O)(=O)N3CCCC3)cc2[N+](=O)[O-])CCCCC1,5,1,3,1,51*,-1,x
Cc1cccc(C(=O)OCC(=O)NCCNC(=O)COC(=O)c2cccc(C)c2C)c1C,6,-10,7,0,40*,17,x
CCOC(=O)[C@]12CCC=C1N(Cc1ccco1)C(=O)[C@H](CC(=O)NCc1cccc3ccccc13)C2,x,x,x,0,x,x,x
CC(C)n1nnnc1C1c2ccccc2C(=O)N1Cc1cccnc1 (stereo not drawn),x,x,x,0,x,x,x
NS(=O)(=O)c1cc(C(=O)OCC(=O)Nc2ccc3[nH]c(=O)[nH]c3c2)ccc1Cl,2,4,4,1,50*,44*,-3
CC1(C)S[C@@H]2C(C(=O)OCc3ccccc3)NC(=O)N2C1C(=O)OCc1ccccc1 (stereo partly drawn),0,0,0,-3,1,x,x
CCN1CCN(c2ccc(S(=O)(=O)N3CCOCC3)cc2NC(=O)c2ccc(Cl)cc2Cl)CC1,4,0,18,0,45*,24,x
Cc1[nH]c2ccccc2c1C(=O)C(=O)NCc1nnnn1-c1ccc(F)cc1,x,x,4,1,x,x,x
